HNF4A DNA FP = change in binding of human HNF4A to DNA, primary screen, biochemical, fluorescence polarization, FITC-DNA; Hepatocyte nuclear factor 4-alpha (Homo sapiens), P41235; 1 h; activity change, % at 10 µM; actives 0.3% (n = 360,000); in the data active = activity change above about 30%, passing the limit was not always enough
SENP1 inh = human SENP1 catalytic domain inhibitors, primary screen, biochemical, FRET, uHTS; AID 624204, 2012; Sentrin-specific protease 1 (Homo sapiens), Q9P0U3; inhibition, % at 10 µM; recombinant SENP1 catalytic domain, CyPet-SUMO1-YPet FRET cleavage; actives 0.21% (n = 360,000);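 active = inhibition at least 30% at 10 µM, raw YFP signal under a set limit, fluorescence ratio 0.5 to 1.5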;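 also: 0% = enzyme with DMSO and 100% = no enzyme wells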
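Material – human SENP1 catalytic domain · Input – SENP1 enzyme, 20 pM final · Compound dosing – single concentration of 10 µM compound, 0.5% DMSO final · Timing – enzyme reaction for 50 min at room temperature, dark · Measured by – FRET fluorescence in CFP and YFP emission channels · Control set – no-enzyme wells low, DMSO-plus-enzyme wells high control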
CSN deneddyl inh = inhibitors of CSN-mediated cullin deneddylation, primary screen, biochemical, fluorescence polarization, uHTS; Purified CSN, SCF-Nedd8-OG deneddylation; inhibition, % at 12.5 µM; actives 0.38% (n = 360,000); AID 651999, 2013;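 active = pattern-corrected inhibition above about 35%, with an unprinted fluorescence ratio check between 0.5 and 1.5, limit read from the data, passing the limit was not always enough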;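 also: 0% = enzyme with substrate and 100% = substrate without enzyme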
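Assay system: purified human Csn5 enzyme expressed in HEK293T cells; Input: 0.24 nM Csn5 enzyme, final concentration; Reagent: 10 nM SCFSkp2-Nedd8OG; Compound dosing: 12.5 µM single point; Times: reaction 90 min, room temperature; Technique: fluorescence polarization readout.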
TPT1 inhibitor = Candida albicans TPT1 enzyme inhibitors, primary screen, biochemical, fluorescence polarization | actives 0.81% (n = 300,000) | AID 1962, 2009 | inhibition, % at 5 µM | recombinant caTPT1, FP RNA substrate dephosphorylation | tRNA 2'-phosphotransferase TPT1 (Candida albicans SC5314);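 active = inhibition above the mean of all tested compounds plus 3 SD, set per screening campaign, cut at about 24% in these data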;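 also: plate controls were DMSO alone for no effect and ferristatin control at 100 nM for full effect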
Rpn11 block = Rpn11 (PSMD14) deubiquitinase inhibitors, primary screen, biochemical, fluorescence polarization, uHTS; human 26S proteasome, Ub4-pepOG fluorescence polarization; 20S core pre-blocked with epoxomicin; inhibition, % at 20 µM; actives 0.59% (n = 360,000); AID 588493, 2011;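 active = inhibition at 20 µM, scaled to each plate's controls, above about 33%, limit read from the data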
Target sequence (O00487 whole entry, looked up): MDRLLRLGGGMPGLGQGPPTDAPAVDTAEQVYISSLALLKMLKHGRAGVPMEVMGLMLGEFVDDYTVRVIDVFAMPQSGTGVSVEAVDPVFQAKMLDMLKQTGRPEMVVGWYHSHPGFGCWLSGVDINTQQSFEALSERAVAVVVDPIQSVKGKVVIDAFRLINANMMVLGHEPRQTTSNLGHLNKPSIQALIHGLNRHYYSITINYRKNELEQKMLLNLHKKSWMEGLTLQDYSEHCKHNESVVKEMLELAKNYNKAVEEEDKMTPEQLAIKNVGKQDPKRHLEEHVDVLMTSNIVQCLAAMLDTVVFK
Rpn11 confirm = Rpn11 (PSMD14) deubiquitinase inhibitors, confirmation, biochemical, fluorescence polarization, single concentration. shares compounds with Rpn11 block. purified human 26S proteasome, Ub4-pepOG fluorescence polarization; proteasome pretreated with epoxomicin. inhibition, % at 20 µM. actives 29% (n = 1,900). AID 602318, 2012
MMP-2 counter = MMP-2 enzyme inhibition, confirmation, counter-screen for RPN11 inhibitor project, biochemical, fluorescence, single concentration | inhibition, % at 20 µM | actives 4% (n = 1,900) | recombinant MMP-2, FRET peptide cleavage fluorescence | shares compounds with Rpn11 block;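 also: human MMP-2 activated beforehand with APMA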
Thrombin FP = bovine thrombin protease inhibition, confirmation, counter-screen for Rpn11 inhibitor project, biochemical, fluorescence polarization, single concentration; actives 13% (n = 1,900); bovine thrombin cleavage of Ub4-pepOG; AID 602333, 2012; inhibition, % at 20 µM; shares compounds with Rpn11 block;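 active = mean inhibition at least 40% at 20 µM, or signal 3 deviations below plate average, so some actives read negative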;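 also: plate controls were thrombin with DMSO for no effect and buffer wells lacking thrombin for full effect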
Starred values were filed as active, the others as inactive. In the library only some 1.6% were active in any assay of this set; here they are far more common. Rule as the data show it, unless noted: active = inhibition above about 40%; inactive = the rest.

Results for COc1ccc(-c2ccc3c(c2)O/C(=C\c2ccsc2)C3=O)cn1 ?
HNF4A DNA FP: 22; SENP1 inh: -53; CSN deneddyl inh: 11; Rpn11 block: 39*; Rpn11 confirm: -1; MMP-2 counter: -11; Thrombin FP: -16

How did O=C1c2ccccc2/C(=C\c2ccc3[nH]ccc3c2)N1c1ccccc1 do in these assays?
HNF4A DNA FP: 7; SENP1 inh: -34; CSN deneddyl inh: 0; Rpn11 block: 24

Results for Cc1cc(/C=C2\C(=N)N3N=C(c4ccco4)SC3=NC2=O)c(C)n1Cc1ccccc1 ?
HNF4A DNA FP: -12; SENP1 inh: -32; CSN deneddyl inh: 14; TPT1 inhibitor: 13; Rpn11 block: 10

What do the screens show for `O=C(/C=C/c1ccc(Br)cc1)NC(=S)Nc1ccc(S(=O)(=O)Nc2nccs2)cc1`?
HNF4A DNA FP: -44; SENP1 inh: -1; CSN deneddyl inh: 75*; TPT1 inhibitor: -2; Rpn11 block: 129*; Rpn11 confirm: 22; MMP-2 counter: 18; Thrombin FP: 0

How did CC(C)CC1NC(=O)c2cc3ccccc3cc2-n2c1nc1ccc(F)cc1c2=O (centres undefined) do in these assays?
HNF4A DNA FP: -6; SENP1 inh: -1; CSN deneddyl inh: 2; Rpn11 block: -6

How did O=C(O)c1cccc(Nc2nc3ccccc3nc2NS(=O)(=O)c2ccc(F)cc2)c1 do in these assays?
HNF4A DNA FP: 1; SENP1 inh: 1; CSN deneddyl inh: -4; Rpn11 block: 1

What do the screens show for `COc1ccc(/C=C2/SC(=S)N(CCCC(=O)Nc3ccc(O)cc3)C2=O)cc1OC`?
HNF4A DNA FP: 18; SENP1 inh: -57; CSN deneddyl inh: 5; TPT1 inhibitor: 19; Rpn11 block: 45*; Rpn11 confirm: 61*; MMP-2 counter: -10; Thrombin FP: 42*

What do the screens show for `CCCn1c(C(O)c2ccc(OC)c(OC)c2)nc2ccccc21` (centres undefined)?
HNF4A DNA FP: 0; SENP1 inh: 0; CSN deneddyl inh: -1; TPT1 inhibitor: 0; Rpn11 block: 4

What do the screens show for `CC(C)(C)S(=O)N1Cc2cc(C(=O)N[C@@H]3CCN(Cc4ccccc4)C3)nc(-c3cccc(-c4cc5ccccc5o4)c3)c2[C@@H]1CCO` (some centres undefined)?
HNF4A DNA FP: 21; SENP1 inh: -16; CSN deneddyl inh: 9; Rpn11 block: 68*; Rpn11 confirm: 26; MMP-2 counter: 15; Thrombin FP: 0

What do the screens show for `O=C(O)c1ccc(COc2ccccc2/C=C2/NC(=O)N(c3cccc(Cl)c3)C2=O)cc1`?
HNF4A DNA FP: -4; SENP1 inh: 21; CSN deneddyl inh: 45*; TPT1 inhibitor: 0; Rpn11 block: 56*; Rpn11 confirm: 56*; MMP-2 counter: 19; Thrombin FP: 15

What do the screens show for `Cc1ccc(S(=O)(=O)N2CCCC2C(=O)Nc2nc3ccccc3s2)cc1` (centres undefined)?
HNF4A DNA FP: -21; SENP1 inh: -1; CSN deneddyl inh: -2; TPT1 inhibitor: 4; Rpn11 block: 31*; Rpn11 confirm: -14; MMP-2 counter: 0; Thrombin FP: -19

Results for Cc1ccc(S(=O)(=O)N2C3CCCCC3O[C@H]2CC(=O)c2cccc3ccccc23)cc1 (some centres undefined) ?
HNF4A DNA FP: 2; SENP1 inh: -1; CSN deneddyl inh: 1

Screens: PubChem, several laboratories
